Sampled rows, rich in hits. Any-hit rate of the full collection: about 5.9%.
MT1-MMP txn act = MT1-MMP promoter reporter activation – cell-based, luciferase luminescence, primary screen. HT1080 MT1-MMP promoter luciferase reporter, overnight; hits give high values. actives 0.16% (n = 86,000). activation factor at 10 µM;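 active means activation factor of at least 2 for MT1-MMP transcription at 10 µM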
Jurkat tox 60K = cytotoxicity toward Jurkat T cells, primary screen, cytotoxicity control, cell-based, Jurkat E6.1, 60K MLSMR library | Jurkat E6.1 viability, ATP luminescence, 48 h | inhibition, % at 4 µM | actives 1.2% (n = 56,000);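 active means inhibition above the mean inhibition of all tested compounds plus 3 SD, cut at about 28% in these data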
Pyk2 oligo antag = antagonists of Pyk2 self-association, primary screen, Q293 cells, FERM NanoBiT luminescence, HTS. z-score (the deposit names both 25 µM and 10 µM). hits give low values. actives 0.83% (n = 99,000);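 active means Z-score of -3 or lower, scaled per plate to the spread of control and sample wells; inactive means z-score above -3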;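 further: negative z-score means lost luminescence so less FERM oligomerization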
Target sequence (Q14289 whole entry, looked up): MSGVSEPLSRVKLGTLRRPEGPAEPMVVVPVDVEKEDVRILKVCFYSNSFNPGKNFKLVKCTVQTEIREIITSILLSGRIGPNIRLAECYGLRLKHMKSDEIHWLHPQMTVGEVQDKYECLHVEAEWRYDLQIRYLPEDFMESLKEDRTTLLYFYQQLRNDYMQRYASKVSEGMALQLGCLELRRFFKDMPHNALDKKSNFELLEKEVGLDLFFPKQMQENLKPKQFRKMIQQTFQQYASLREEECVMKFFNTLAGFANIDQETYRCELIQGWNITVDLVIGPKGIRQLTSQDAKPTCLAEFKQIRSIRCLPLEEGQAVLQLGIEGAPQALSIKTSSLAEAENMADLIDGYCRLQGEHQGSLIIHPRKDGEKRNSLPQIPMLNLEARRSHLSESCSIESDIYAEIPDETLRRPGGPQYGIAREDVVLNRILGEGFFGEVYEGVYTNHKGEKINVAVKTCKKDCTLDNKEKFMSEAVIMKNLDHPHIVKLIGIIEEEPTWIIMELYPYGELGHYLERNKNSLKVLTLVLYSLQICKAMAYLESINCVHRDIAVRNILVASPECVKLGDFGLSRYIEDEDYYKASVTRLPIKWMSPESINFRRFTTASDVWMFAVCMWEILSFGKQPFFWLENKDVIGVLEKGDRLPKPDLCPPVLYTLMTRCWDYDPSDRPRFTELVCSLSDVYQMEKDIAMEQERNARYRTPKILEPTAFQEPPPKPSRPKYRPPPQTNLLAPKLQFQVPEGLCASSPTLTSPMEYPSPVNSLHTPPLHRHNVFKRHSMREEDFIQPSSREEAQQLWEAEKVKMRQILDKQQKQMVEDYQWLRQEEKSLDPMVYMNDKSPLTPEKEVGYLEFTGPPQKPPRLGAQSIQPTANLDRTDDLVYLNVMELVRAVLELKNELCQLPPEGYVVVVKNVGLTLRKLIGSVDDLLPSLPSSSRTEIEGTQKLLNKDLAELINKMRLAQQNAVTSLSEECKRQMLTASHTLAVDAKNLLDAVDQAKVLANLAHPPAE
H69AR growth 86K = proliferation blockers of H69AR lung cancer cells, primary screen, cell-based, human, 86K library | viability, % at 10 µM | actives 6% (n = 85,000) | H69AR lung tumor viability, ATP luminescence, 72 h; hits give low values;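 active means viability at or below 40%; inactive means viability above 40%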;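 further: multidrug resistant small cell line overexpressing MRP-1 efflux transporter; 100% = mean luminescence of untreated control wells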
HUVEC inhibit = inhibitors of HUVEC proliferation, primary screen, cell-based, 384-well; CellTiter-Glo luminescence, 72 h; hits give low values; viability, % at 10 µM (by protocol); actives 1.1% (n = 86,000);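 active means viability at or below 30%; inactive means viability above 30%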;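 further: 100% = median luminescence of DMSO-only cell control wells on each plate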
Fibroblast inh = antiproliferative effect on LL 47 fibroblasts – human, LL 47 cells, CellTiter-Glo luminescence, primary screen | viability, % at 10 µM | LL 47 human lung fibroblast viability, ATP luminescence; hits give low values | actives 1.1% (n = 85,000);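 active means viability at or below 50% in the single dose screen; inactive means viability above 50%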;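 further: compound exposure lasted 72 h before the ATP readout; 100% = median luminescence of untreated cell-only wells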
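Test system: LL 47 human lung fibroblasts / Incubation: 72 h compound exposure at 37 °C after overnight plating / Technique: luminescent ATP detection, CellTiter-Glo / Compound dosing: 0.1% DMSO in all compound wells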
The depositor's hits bear a star; . = no result shown.

SMILES | MT1-MMP txn act | Jurkat tox 60K | Pyk2 oligo antag | H69AR growth 86K | HUVEC inhibit | Fibroblast inh
COc1cc(N=c2ssnc2Cl)cc(OC)c1OC | 1.1 | 13 | -1 | 1.7* | 56 | 47*
Cn1cccc1C(=O)NC(=O)COC(=O)C12CC3CC(CC(O)(C3)C1)C2 | . | . | -0.81 | 101 | 107 | 102
C=CCSc1nc(N)c(C#N)c(-c2ccc(C)cc2)c1C#N | 1.1 | 6 | -3.5* | . | . | .
O=C(O)CC1NC(=O)N(c2ccc(Cl)cc2)C1=O (centres undefined) | 1.1 | 0 | 1.1 | 100 | 98 | 102
CCOC(=O)c1ccccc1NC(=O)Cn1cnc2c(cnn2C(C)(C)C)c1=O | 1 | -6 | -0.61 | 37* | 82 | 95
N#Cc1c(NCc2ccccc2)ccnc1NCc1cccnc1 | 0.9 | 69* | -1.3 | 96 | 85 | 92
N/C(Cc1ccc(Cl)c(Cl)c1)=N\OC(=O)c1cccs1 | . | . | 0.07 | . | . | .
CCOC(=O)/C=C(\C)Sc1cc(=O)oc2ccccc12 | 1.3 | 14 | -1.2 | 13* | 49 | 86
CN(C)c1ccc(-c2nn3c(-c4ccncc4)nnc3s2)cc1 | 1.3 | 5 | . | 32* | 65 | 91
Cc1c(CN(C)C)c2c(n1C)C(=O)c1ccc(Br)cc1-2 | 1.1 | -8 | 0.7 | 66 | 78 | 77
CCCCOC(=O)n1c(=O)oc2ccccc21 | 1.4 | 1 | 0.06 | 59 | 76 | 101
CCc1ccccc1NS(=O)(=O)c1cc(C)ccc1OC | . | 9 | -0.72 | 156 | 91 | 93
CC(C)CCn1cnc2c(c1=O)c1nc3ccccc3nc1n2Cc1ccc2c(c1)OCO2 | 1.1 | 0 | 0.08 | 30* | 86 | 88
CCc1nn(-c2ccccc2)c2c1-c1cc(OC)c(OC)cc1C1(N2)C(=O)Nc2ccccc21 (centres undefined) | 1.1 | . | -1.9 | 78 | 80 | 95
CC(C)CC(=O)Nc1ccccc1-c1nnn(CC(=O)N2CCOCC2)n1 | 1 | -2 | 0.3 | 90 | 93 | 104
COc1ccc2nc3c(cc2c1)c(NC(=O)c1cccs1)nn3CC(C)C | 1 | -12 | -3.4* | 35* | 82 | 73
COc1ccc(-c2noc(CN(C(=O)c3cccs3)C(C)C)n2)cc1 | 1 | . | -1.6 | 91 | 109 | 96
CCCC(=O)Nc1ccc(-c2nc3cc(C)c(C)cc3o2)c(O)c1 | 1.3 | 0 | -0.69 | 55 | 105 | 85
CCOC(=O)Cn1c(S(=O)(=O)Cc2ccccc2Cl)nc(-c2ccccc2)c1-c1ccccc1 | . | . | -2.2 | . | . | .
CC1=NN(C(=O)Cc2ccc([N+](=O)[O-])cc2)C(O)(c2ccccc2)C1 (centres undefined) | 1 | . | 0.43 | 94 | 109 | 95
Cc1cc(C)n(-c2nc(N(c3ccccc3)c3ccccc3)nc(-n3nc(C)cc3C)n2)n1 | 1.1 | . | 0.55 | 12* | 37 | 38*
Cc1c(C(=O)N2CCOCC2)sc2ncnc(N3CCc4ccccc4C3)c12 | 1.1 | 9 | 0.79 | 64 | 87 | 96
CCN(CC)Cc1c(O)ccc2c([N+](=O)[O-])c(C)n(-c3ccc(OC)cc3)c12 | 1.3 | . | -1.4 | 39* | 64 | 93
C=CCNc1nc(N)c(C(=O)c2ccc3c(c2)OCO3)s1 | 1.6 | -4 | 0.2 | 29* | 102 | 95
O=C(Cn1nc(-c2ccccc2)c2ccccc2c1=O)Nc1ccc2c(c1)nc1n2CCOC1 | 1 | 2 | -1.4 | 29* | 103 | 102
SMILES | MT1-MMP txn act | Jurkat tox 60K | Pyk2 oligo antag | H69AR growth 86K | HUVEC inhibit | Fibroblast inh
CCCCN=c1scc(-c2ccc3c(c2)NC(=O)CO3)n1N=C1CCCC1 | . | . | 0.23 | . | . | .
COc1ccc(-n2c(C)cc(-c3csc(N)n3)c2C)cc1 | . | . | 1.1 | . | . | .
Cc1csc(Sc2ccc([N+](=O)[O-])cc2C(=O)OCC(=O)NC(=O)NC(C)(C)C)n1 | . | . | -1.1 | . | . | .
COC(=O)[C@@H]1CCCN1C(=O)[C@H]1C[C@@H]1[C@H](NC(=O)OCc1ccccc1)c1ccccc1 | 1.2 | . | . | . | . | .
O=C(CSc1ncnc2sc3c(c12)CCCCC3)NCc1ccco1 | 1.3 | 38* | -0.02 | 27* | 59 | 71
CCCc1cc(C(=O)Nc2ccc(C)cc2)no1 | 1.5 | -4 | . | 108 | 105 | 91
CCCCOc1ccc(-c2nnn(C(C)(C)C(=O)OC)n2)cc1 | 1.5 | -2 | -1.4 | 103 | 94 | 100
CC1(C)Nc2ccc(O)cc2-c2c1ssc2=S | 1.2 | . | -1.4 | 68 | 27* | 88
Cc1cc(C)n(C(C)n2nc(C)cc2C)n1 | 1.2 | -7 | -0.02 | . | . | .
CCNc1nc(SCCOc2ccc(C)cc2)nc(N(C)C)n1 | 1.2 | 2 | 0.01 | 31* | 97 | 85
O=C(Nc1nnc(C2CC2)o1)c1ccc(S(=O)(=O)N2CCCc3ccccc32)cc1 | . | 102* | . | 18* | 62 | 71
C=CCOC(=O)C1=C(C)NC(SCC(=O)Nc2nccs2)=C(C#N)C1c1cccs1 (centres undefined) | 1 | . | -2.8 | 28* | 18* | 95
COc1ccc(C2CC(c3ccccc3)Nc3nc(NC(=O)c4cccs4)nn32)cc1 (centres undefined) | 1.1 | 6 | -3.5* | 83 | 82 | 88
COc1ccc(OC)c(N=c2oc3c(OC)cccc3cc2C(=O)NCc2ccco2)c1 | 1.4 | 0 | -0.44 | 88 | 94 | 92
O=C(Cc1ccc(Cl)cc1)Nc1ccc2oc(-c3ccncc3)nc2c1 | 0.9 | 0 | -0.31 | 32* | 18* | 8.1*
CN1CCN(Cn2cc(/C=C/C(=O)c3ccccc3)c3ccccc32)CC1 | 1.5 | . | -1.8 | 12* | 66 | 92
CCOC(=O)c1sc2nc(C(C)C)c3c(c2c1N)CC(C)(C)OC3 | 0.8 | . | -1.8 | 50 | 64 | 48*
CCOP(=O)(OCC)C(C#N)=C1SCN(c2ccc(Cl)cc2)CS1 | 1 | . | 0.22 | 89 | 69 | 88
COc1ccc(OC)c(C(=O)CSc2nnc(-c3ccc(OC)c(OC)c3)o2)c1 | 1 | 8 | . | 84 | 67 | 30*
Cc1cccnc1Nc1nc(-c2ccc(O)cc2O)cs1 | 1.9 | -7 | 0.49 | 8.0* | 14* | 84
COc1cccc(Nc2nc(NCC3CCCO3)c3ccccc3n2)c1 (centres undefined) | 1.1 | . | -2.6 | 64 | 35 | 23*
Cc1nn(-c2ccccc2)c2sc(C(=O)n3cccn3)cc12 | 1.4 | -5 | 1 | 38* | 48 | 92
COc1cc(C#CC#CCN2CCCCC2)ccc1O | 1.2 | 18 | -0.13 | 3.6* | 98 | 94
Cc1ccc2[nH]c(C(=O)O)c(-c3ccccc3)c2c1 | 1 | 6 | 1.1 | 107 | 100 | 97
Fc1ccc(C2CC(c3ccccc3)n3ncnc3N2)cc1 (centres undefined) | 1 | . | 0.65 | 89 | 109 | 103
C=CCOC(=O)C1=C(C)NC(SC)=C(C#N)C1c1ccc(OCC)cc1 (centres undefined) | 1.2 | 0 | -3.1* | 39* | 98 | 99
